Hits are enriched below; roughly 3.5% of the tested compounds scored in any of these assays.
MrgX1 PAM = human MrgX1 positive allosteric modulation, primary screen | Q96LB2 | MrgX1-HEK293, Fluo-4 calcium flux, FDSS; active compounds read high | B-score at 10 µM | 310,000 compounds, 0.63% hits | AID 588675;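 active = plate-corrected calcium response at least 3 library SD above typical, normal starting fluorescence, not activating the receptor alone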;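 also: compound read alongside a low EC10 to EC30 dose of BAM8-22 agonist; peak minus trough fluorescence over baseline measured at the second addition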
Target sequence (Q96LB2 whole entry, looked up): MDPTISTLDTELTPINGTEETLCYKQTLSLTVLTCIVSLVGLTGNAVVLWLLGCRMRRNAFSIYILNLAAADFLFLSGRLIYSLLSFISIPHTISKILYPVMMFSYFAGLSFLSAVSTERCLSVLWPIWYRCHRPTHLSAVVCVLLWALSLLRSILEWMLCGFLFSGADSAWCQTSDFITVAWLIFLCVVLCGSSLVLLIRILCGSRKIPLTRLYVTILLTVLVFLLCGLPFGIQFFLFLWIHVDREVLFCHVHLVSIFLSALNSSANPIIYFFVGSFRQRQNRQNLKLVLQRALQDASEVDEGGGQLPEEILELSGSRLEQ
RGS4 inh = human RGS4 inhibition. B-score at 10 µM. 310,000 compounds, 0.45% hits. AID 463165. P49798. HEK293 M3R/RGS4 inducible, Fluo-4 calcium flux; active compounds read high; triggered by carbachol at its EC20;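 active = B-score, a plate-corrected calcium signal, over three deviations above library mean, with baseline fluorescence within five deviations of library mean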;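 also: RGS4 expression induced by doxycycline in cells with stable M3 receptor; B-score is computed from the integrated fluorescence ratio over baseline after carbachol; higher B-score means a larger calcium signal and so more RGS4 inhibition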
Target sequence (P49798 whole entry, looked up): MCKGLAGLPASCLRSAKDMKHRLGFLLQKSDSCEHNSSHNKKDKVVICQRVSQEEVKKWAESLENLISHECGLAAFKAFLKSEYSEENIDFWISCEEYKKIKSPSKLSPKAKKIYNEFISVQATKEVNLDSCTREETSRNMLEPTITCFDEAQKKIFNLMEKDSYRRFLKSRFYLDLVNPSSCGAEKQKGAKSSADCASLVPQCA
RGS4 act = potentiators or activators of RGS4; HEK293 M3R/inducible RGS4, carbachol calcium flux Fluo4; active compounds read low; B-score at 10 µM; 310,000 compounds, 0.92% hits;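 active = B-score of the integrated calcium signal more than 4 SD below the library mean, with starting fluorescence not abnormally high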;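 also: negative B-score means reduced calcium response which marks RGS4 activation or potentiation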
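Material: Inducible-RGS4 HEK293 cells carrying M3 receptor; also added: carbachol at ECmax as muscarinic agonist stimulus; incubation: compound preincubation 20 min at room temperature before agonist; signal: Fluo4-AM (2 µM) calcium-flux fluorescence, kinetic read; measure: integrated calcium ratio converted to B score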
MrgX1 antag = human MrgX1 receptor antagonism, primary screen. MRGX1-HEK293 calcium flux, Fluo-4, BAM8-22 antagonism; active compounds read low. B-score at 10 µM. 310,000 compounds, 1.3% hits. AID 588676;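 active = calcium-response B-score plate-corrected more than 3 library SD below zero, starting fluorescence within 5 deviations, no agonist response on first addition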;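 also: peak minus trough fluorescence over baseline after final BAM8-22 challenge near maximal dose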
MrgX1 agonist = activates human MrgX1 receptor signaling; B-score at 10 µM; AID 588627; 310,000 compounds, 0.44% hits; MrgX1-HEK293 cells, Fluo-4 calcium fluorescence, agonist mode; active compounds read high;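 active = calcium response B-score plate-corrected fluorescence ratio at least 3 library SD, with starting fluorescence B-score inside 5 SD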
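Material: MrgX1-expressing HEK293 cells; input: 15,000 cells per well; doses: test compound given as first of three sequential additions; schedule: overnight plating before 1 h dye loading; technique: Fluo-4 NW calcium-flux fluorescence, kinetic read; evaluation: baseline-normalised fluorescence change ratio, B-scored; control set: plate-wise positive and negative controls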
RGS4 block valid = RGS4 inhibitor validation; shares compounds with RGS4 inh; HEK293 M3R/RGS4, carbachol calcium Fluo-4 fluorescence; carbachol added at its EC20; 0 = buffer wells, 100 = carbachol control; calcium response, % at 10 µM; 1,700 compounds, 65% hits; AID 492999;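 active = duplicate-averaged calcium response above the buffer-only control mean plus 5 SD of those controls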;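 also: integrated fluorescence ratio F max minus min over baseline F0; higher response in RGS4-induced cells means RGS4 inhibition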
RGS4 uninduced = non-induced cell nonspecific activity of RGS4 inhibitors; 1,900 compounds, 20% hits; shares compounds with RGS4 inh; AID 493000; HEK293 M3R non-induced, carbachol calcium Fluo-4; submaximal (EC20) carbachol stimulus; buffer wells 0%, carbachol control wells 100%; activity (percent), % at 10 µM; call rule not given here;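 also: RGS4 induction absent so cells express M3R without RGS4; higher means more calcium signal and flags a non-specific hit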
RGS4 inh ctr2 = second counter-screen for RGS4 inhibitors: non-induced cells without carbachol; shares compounds with RGS4 inh; HEK293 M3R/RGS4 non-induced, Fluo-4 calcium, no carbachol; normalised: buffer wells 0%, carbachol wells 100%; calcium response (agonist-mode artifact), % at 10 µM; 1,900 compounds, 22% hits;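 active = duplicate-averaged calcium rise in uninduced cells above buffer wells' mean plus 5 SD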
A number is an active result; i = inactive; nt = not tested or not shown.

SMILES	MrgX1 PAM	RGS4 inh	RGS4 act	MrgX1 antag	MrgX1 agonist	RGS4 block valid	RGS4 uninduced	RGS4 inh ctr2
Cc1csc(CN(C)C(=O)C2CCC(=O)N(CCN(C)C)C2)n1 (stereo unspecified)	i	i	i	i	i	nt	nt	nt
COC(=O)c1sccc1-c1ccc(/C=N/OC(=O)c2cccs2)o1	i	i	i	i	i	nt	nt	nt
Cc1ccc(C(=O)NCC#N)cc1	i	i	i	i	i	nt	nt	nt
Cc1cc(C)c(S(=O)(=O)Nc2cccc(S(=O)(=O)NC3=NCCC3)c2)c(C)c1	i	4.85	i	i	i	i	i	i
COc1ccccc1N1CC(C(=O)Nc2ccccc2N2CCCC2)CC1=O (stereo unspecified)	i	i	i	i	i	nt	nt	nt
O=C(c1ccco1)N1CCN(Cc2cc(=O)c(OCc3c(F)cccc3Cl)co2)CC1	i	i	i	i	i	nt	nt	nt
Cc1cc(N)n2ncc(-c3ccc(Cl)cc3)c2n1	i	5.1	i	i	i	17%	i	i
O=C(OCn1nnc2ccccc2c1=O)c1cc(-c2ccccc2)nc2ccccc12	i	i	i	i	i	nt	nt	nt
c1cnc(N2CCN(c3nc4ccccc4n4cnnc34)CC2)nc1	i	i	i	i	i	nt	nt	nt
CCOC(=O)C1CCN(C(=O)COC(=O)CN(C)S(=O)(=O)c2ccc(NC(C)=O)cc2)CC1	i	i	i	i	i	nt	nt	nt
Cc1cc(C2(c3ccc(O)c(C)c3)C(=O)N(C)c3ccc(Br)cc32)ccc1O	i	13	i	i	i	28%	i	i
COc1ccc(S(=O)(=O)N2CCC(C(=O)NC3CCCCC3C)CC2)cc1 (stereo unspecified)	i	i	i	i	i	nt	nt	nt
COc1cc(/C=C/c2[nH]c(=O)[nH]c(=O)c2[N+](=O)[O-])ccc1OCCC(C)C	i	i	i	i	i	nt	nt	nt
COc1ccc(-c2csc(NC(=O)c3ccccc3Br)c2C(=O)O)cc1	i	i	i	i	i	nt	nt	nt
CC(=O)c1ccc(N2CCN(c3ncccn3)CC2)cc1	i	i	i	i	i	nt	nt	nt
CCCCC1=CC2=C(c3ccco3)C(=O)C(C)(OC(=O)c3ccc(OC)cc3)C(=O)C2=CN1Cc1ccccc1 (stereo unspecified)	i	i	i	-5.4	i	i	i	i
O=C1C=CC(=O)N1c1ccc(O)cc1	i	14	i	i	i	75%	72%	14%
O=C(/C=C/c1cccc(F)c1)Nc1ccc(S(=O)(=O)Nc2ncccn2)cc1	i	5.1	i	i	i	7.0%	i	i
CCOc1ccccc1NC(=O)c1cccc(NC(=O)CC(c2ccccc2)c2ccccc2)c1	i	10.6	i	i	i	29.5%	36.5%	15.5%
COc1ccc(N(CC(=O)N/N=C(\C)CCc2ccccc2)S(=O)(=O)c2ccc(C)cc2)cc1	i	i	i	i	i	nt	nt	nt
COc1cc(C(=S)N2CCCC2)cc(Cl)c1OCC(=O)Nc1ccc(C)cc1C	i	i	i	i	i	nt	nt	nt
COCc1cc(N2CCN(c3ccccc3F)CC2)nc(-c2ccccc2)n1	i	i	i	i	i	nt	nt	nt
Cc1ccc(CN2CCN(/N=C/c3ccc(N(C)C)cc3)CC2)cc1	i	8.8	i	i	i	i	i	i
CC(C)C(=O)Nc1ccc(C(=O)NNC(=S)NC(=O)c2ccccc2[N+](=O)[O-])cc1	i	i	i	i	i	nt	nt	nt
O=C1/C(=C/c2ccc([N+](=O)[O-])cc2)C=C(c2ccccc2)N1c1ccc(O)cc1	i	5.08	i	i	i	9.0%	i	i
SMILES	MrgX1 PAM	RGS4 inh	RGS4 act	MrgX1 antag	MrgX1 agonist	RGS4 block valid	RGS4 uninduced	RGS4 inh ctr2
CC(=O)Nc1ccc(NC(=O)COC(=O)/C(=C/c2ccccc2)n2nnnc2C)cc1	i	6.4	i	i	i	18%	i	i
Cc1ccc(NC(=O)NC(=O)CSc2nnc(-c3ccc(Cl)cc3Cl)n2N)c(C)c1	i	5.2	i	i	i	i	i	i
O=C(NCCc1nccs1)C1CCC(=O)N(CCc2ccc(Cl)cc2)C1 (stereo unspecified)	i	i	i	i	i	nt	nt	nt
O=S(=O)(c1ccc(Cl)c(C(F)(F)F)c1)N1CCN(CC(O)COc2ccccc2F)CC1 (stereo unspecified)	i	i	i	i	i	nt	nt	nt
Cc1cc(Br)c(OCc2ccc(C(=O)N/N=C3\CC4CC=CC34)cc2)c(Br)c1 (stereo unspecified)	i	i	i	i	i	nt	nt	nt
Cc1ccc(-c2csc(NC(=O)CSc3nc(C)cc(=O)[nH]3)n2)cc1	i	13.5	i	i	i	12.5%	i	i
CCc1ccc(C(C)NC(=O)c2ncn[nH]2)cc1 (stereo unspecified)	i	i	i	i	i	nt	nt	nt
Cc1nnc(SCc2nc(N)nc(Nc3ccccc3)n2)s1	i	5.4	i	i	i	14%	i	i
Oc1c(Br)cc(Br)cc1CNc1ccc(F)cc1	i	6.45	i	i	i	i	i	i
CCOc1ccccc1NC(=O)N1CCc2ccccc2C1	i	i	i	i	i	nt	nt	nt
CCc1ccc(N(C(=O)c2snc(C(N)=O)c2N)C(C(=O)NCCC(C)C)c2c[nH]c3ccccc23)cc1 (stereo unspecified)	i	i	i	i	i	nt	nt	nt
Oc1ccc(-c2csc(-c3ccccc3)n2)cc1O	i	5.8	i	i	i	24%	i	i
Cn1cnc(S(=O)(=O)N2CCN(C(c3ccc(F)cc3)c3ccc(F)cc3)CC2)c1	i	i	i	i	i	nt	nt	nt
Cc1ccccc1-c1nc2sc3c(c2c(=O)o1)CCC3	i	i	i	i	i	nt	nt	nt
O=C(CC1C(=O)NCCN1C(=O)Nc1ccc(C(F)(F)F)cc1)Nc1ccc(F)cc1 (stereo unspecified)	i	24	i	i	i	43%	i	8.0%
COc1ccc(NC(=O)CC2C(=O)NCCN2C(=O)Nc2ccc(C(F)(F)F)cc2)cc1 (stereo unspecified)	i	8.8	i	i	i	20%	29%	i
Cc1ccc(-n2c(O)c(/C=C3/C(c4ccccc4)=Nc4ccccc43)c(=O)[nH]c2=O)cc1	i	9.8	i	i	29	5.0%	i	49%
